Only a selection was taken, and hits are over-represented in it overall.
IDH1 mut inh: inhibitors of IDH1 R132H reductase, primary screen, biochemical, plate reader, single point | hit rate 0.18% among 70,000 | diaphorase/resazurin fluorescence, 60 min | Isocitrate dehydrogenase [NADP] cytoplasmic (Homo sapiens), O75874 | inhibition, % at 10 µM; in the data active means inhibition above about 34%; inconclusive means no clear call, values can overlap the other calls; inactive means below about 11%;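 further: 0% = DMSO and 100% = no enzyme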
GASC1 inh: inhibitors of GASC-1 (KDM4C) histone demethylase, primary screen, biochemical, single concentration HTS | inhibition, % at 12.5 µM | GST-KDM4C 2-372, H3K9me3 peptide, LANCE TR-FRET | hit rate 0.15% among 96,000 | AID 720574, 2013 | Lysine-specific demethylase 4C (Homo sapiens), Q9H3R0;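 active means mean replicate inhibition above about 25%, with at least 55% of replicates also reaching it, limit read from the data, passing the limit was not always enough; inconclusive means only one of those two conditions met; inactive means neither condition met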
Target sequence (Q9H3R0 2-372 limits assumed): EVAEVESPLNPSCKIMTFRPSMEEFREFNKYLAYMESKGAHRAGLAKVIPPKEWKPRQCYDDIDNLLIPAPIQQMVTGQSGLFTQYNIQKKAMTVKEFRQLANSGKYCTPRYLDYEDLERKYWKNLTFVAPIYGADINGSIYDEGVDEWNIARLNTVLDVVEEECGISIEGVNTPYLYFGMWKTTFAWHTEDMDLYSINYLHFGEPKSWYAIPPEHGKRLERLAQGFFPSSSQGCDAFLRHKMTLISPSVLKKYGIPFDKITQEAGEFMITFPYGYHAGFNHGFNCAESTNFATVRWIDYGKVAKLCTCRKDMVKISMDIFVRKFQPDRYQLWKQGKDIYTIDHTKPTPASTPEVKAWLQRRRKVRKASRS
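System – N-terminal GST-fused human GASC-1 (KDM4C) fragment, residues 2-372 · Input – enzyme final amount 10 nM · Technique – LANCE TR-FRET, Eu antibody, ULight-streptavidin, EDTA, ex 340 nm, em 618/671 nm · Medium – HEPES buffer, pH 7.5, plus ascorbate · Incubation – enzyme reaction 30 min, then detection 60 min, both room temperature · Reagent – H3K9me3 peptide with Fe(II)/2OG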
T cruzi growth-1: T. cruzi intracellular proliferation inhibitors, primary screen, cell-based, beta-gal Tulahuen parasites, NIH3T3 host, luminescence. inhibition, % at 8.34 µM. hit rate 5.9% among 77,000. T. cruzi beta-gal in NIH3T3, GalScreen luminescence, 90 h;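 active means mean inhibition above about 93%, with at least 55% of replicates each passing it, limit read from the data, passing the limit was not always enough; inconclusive means only one of those two conditions holds; inactive means neither condition holds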
T cruzi growth-2: T. cruzi intracellular proliferation inhibitors, confirmation, cell-based, NIH3T3 host, beta-gal parasite, luminescence, cherry-pick. shares compounds with T cruzi growth-1. hit rate 72% among 5,600. AID 651739, 2012. T. cruzi beta-gal in NIH3T3, GalScreen luminescence, 90 h. inhibition, % at 8.35 µM;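 active means mean replicate inhibition above about 95% and at least 55% of replicates individually reaching it, limit read from the data; inconclusive means only one of the two criteria is met; inactive means neither criterion is met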
T cruzi growth-3: inhibitors of intracellular T. cruzi replication, confirmation, NIH3T3 host cells, beta-gal parasites, cherry-pick, set 2 | hit rate 21% among 5,600 | T. cruzi beta-gal in NIH3T3, GalScreen luminescence, 90 h | inhibition, % at 2.09 µM | AID 651740, 2012 | shares compounds with T cruzi growth-1;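 active means mean inhibition above about 95%, with at least 55% of replicates also reaching it, limit read from the data; inconclusive means meets just one of the two conditions; inactive means meets neither condition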;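 further: plate controls were neutral control median for no effect and positive control median for full effect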
3T3 cytotox: cytotoxicity in mouse NIH/3T3 fibroblasts, confirmation, cytotoxicity control for T. cruzi proliferation inhibitor project, cell-based, cherry-pick, single point. shares compounds with T cruzi growth-1. NIH/3T3 viability, CellTiter-Glo ATP luminescence, 90 h. cytotoxicity (signal decrease), % at 8.35 µM. hit rate 14% among 5,600. AID 651742, 2012;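 active means mean signal decrease across replicates above about 35% based on untreated-well scatter, with enough replicates individually passing, limit read from the data; inconclusive means no rule stated though some were filed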;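 further: 0% = median of neutral control wells and 100% = median of positive control wells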
3T3 cytotox 2: NIH/3T3 fibroblast cytotoxicity, confirmation, cytotoxicity control, cell-based, cherry-pick, single point, set 2; shares compounds with T cruzi growth-1; NIH/3T3 viability, CellTiter-Glo ATP luminescence, 90 h; inhibition, % at 24.9 µM; hit rate 56% among 5,600; AID 651744, 2012;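 active means mean loss of cell viability signal at or above a set limit, and enough replicates individually reaching it; inconclusive means meets only the mean limit or only the replicate share; inactive means meets neither condition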;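 further: 0% = median of neutral control wells and 100% = median of positive control wells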
* hit, by the source's call; u = inconclusive; x = no result shown.

SMILES	IDH1 mut inh	GASC1 inh	T cruzi growth-1	T cruzi growth-2	T cruzi growth-3	3T3 cytotox	3T3 cytotox 2
C[C@@H]1CCCCO[C@@H](CN(C)C(=O)C2CCCCC2)[C@H](C)CN([C@@H](C)CO)C(=O)c2cc(NS(=O)(=O)c3ccc(Cl)cc3)ccc2O1	x	0	u	109*	69	-16	34*
CCc1ccc(C(Nc2cc(C)ccn2)c2ccc3ccc(C)nc3c2O)cc1 (stereo unspecified)	-1	x	x	x	x	x	x
CN(C)C(=O)c1cccc(-c2ccc3c(c2)[C@H]2[C@H](CCN2C(=O)C2CCOCC2)[C@H](CO)N3)c1	x	1	92	x	x	x	x
C[C@@H]1CN([C@@H](C)CO)C(=O)c2ccccc2-c2ccccc2CO[C@@H]1CN(C)S(=O)(=O)c1cccs1	-4	-3	115*	92	7	2	u
CN(C)C(=O)c1ccc(-c2ccc([C@H]3[C@H](CO)N4CCCCN(C(=O)C5CC5)C[C@@H]34)cc2)cc1	x	-1	u	100*	80	-26	10
Cc1ccc(S(=O)(=O)N2C[C@H](O)COC[C@H]3O[C@@H](CC(=O)N[C@@H]4CCN(Cc5ccccc5)C4)CC[C@@H]32)cc1	x	-1	98*	76	61	-2	1
CCN1[C@H](C(=O)NCC2CC2)[C@@H](CO)[C@@H]2Cn3c(ccc(-c4ccccc4OC)c3=O)[C@@H]21	x	3	1	x	x	x	x
COc1ccc(S(=O)(=O)N(C)C[C@H]2Oc3cc(Br)ccc3S(=O)(=O)N([C@H](C)CO)C[C@H]2C)cc1	x	-1	u	102*	38	5	54*
COc1cccc(-c2cc(C(F)(F)F)n3nc(C(=O)Nc4c(C#N)cnn4C)cc3n2)c1	0	x	x	x	x	x	x
C/C=C/c1ccc2c(c1)O[C@@H](CN(C)C(=O)c1ccc3c(c1)OCO3)[C@@H](C)CN([C@@H](C)CO)S2(=O)=O	0	5	28	x	x	x	x
COC(=O)COc1cc(Cl)c(C2NC(=S)NC(c3ccccc3)=C2C(C)=O)cc1OC (stereo unspecified)	1	x	x	x	x	x	x
C[C@H]1CN([C@@H](C)CO)C(=O)Cc2cc(NC(=O)Nc3cccc4ccccc34)ccc2O[C@H]1CN(C)Cc1ccc2c(c1)OCO2	0	-1	16	x	x	x	x
COc1ccc(OC)c(N(CC(=O)Nc2cccc(Cl)c2C)S(C)(=O)=O)c1	0	x	x	x	x	x	x
COC(=O)c1c(NC(=S)Nc2cccc(NC(C)=O)c2)sc(C)c1C	0	x	x	x	x	x	x
Cc1sc2nc(SCC(=O)O)n(-c3ccc(Cl)c(Cl)c3)c(=O)c2c1C	8	x	x	x	x	x	x
Cc1ccc(NC(=O)c2ccc(NCc3cccnc3)c([N+](=O)[O-])c2)cc1Cl	0	x	x	x	x	x	x
C[C@H](CO)N1C[C@H](C)[C@H](CN(C)Cc2ccccn2)Oc2cc(C#CC3CC3)ccc2S1(=O)=O	0	1	59	x	x	x	x
C[C@@H]1CCCCO[C@H](CN(C)C(=O)Nc2cccc3ccccc23)[C@@H](C)CN([C@H](C)CO)C(=O)c2cc(NC(=O)Nc3ccc(F)cc3)ccc2O1	x	-2	69	x	x	x	x
C[C@H]1CN([C@@H](C)CO)C(=O)c2c(c3ccccc3n2C)-c2ccccc2CO[C@@H]1CN(C)S(=O)(=O)c1ccsc1	x	-4	114*	107*	57	1	9
O=C(C[C@H]1CC[C@H]2[C@@H](COC[C@@H](O)CN2Cc2cccc(-c3ccncc3)c2)O1)N1CCCCC1	x	-1	109*	59	-13	-23	-5
CC(C)CC#Cc1ccc2c(c1)O[C@@H](CN(C)Cc1cncnc1)[C@@H](C)CN([C@H](C)CO)S2(=O)=O	0	0	78	x	x	x	x
COc1ccc(NC(=O)CCn2cnc3ccccc3c2=O)cc1OC	0	x	x	x	x	x	x
O=C(CCCCCCC(=O)N/N=C/c1nccs1)NO	0	x	x	x	x	x	x

Compound activity as filed in PubChem BioAssay.
